These results are taken from ChEMBL document CHEMBL1122343, “2-Benzazepines. 4. [1,2,3]Triazolo[4,5-d][2]benzazepines and dibenzo[c,f][1,2,3]triazolo[3,4-a]azepines: synthesis and evaluation as central nervous system agents” (J Med Chem, 1983).

Data set [1] concerns the target GABA-A receptor; anion channel. The data set can be described thus: In vitro inhibition of [3H]diazepam binding to rat GABA-A benzodiazepine receptor. The format is protein-complex assay.
Data set [2] deals with Mus musculus. The data set can be described thus: Antianxiety activity, by anti-pentylenetetrazole test carried out on 50-54 day old mice (po). The class given is functional. An outline of the steps: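 Oral dosing to male CF-1 mice aged 50–54 days, using a modification of the Everett and Richards method. Metrazole was given iv at 70 mg/kg as the convulsant challenge.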

Data set [3] is described as follows: Lethal dose tested in mice by oral administration. The format is toxicity, organism-based. Particulars: mouse, in vivo.
Data set [4] has as its system Mus musculus. The data set can be described thus: Antianxiety activity, by inclined screen procedure carried out on 50-54 day old mice(po). The class given is functional.
For data set [5], the system named is Mus musculus. The data set can be described thus: Antianxiety activity, by rotarod test carried out on 50-54 day old mice (po). The class given is functional. For orientation: In the rotarod test animals must keep their balance on a rotating rod.

Molecules are shown by their SMILES.

Turning to `c1ccc(C2=NCc3n[nH]nc3-c3ccccc32)cc1`, the IC50 in data set [1] came out at 420 nM. Besides, the ED50 in data set [2] is more than 100 mg/kg. In addition, the LD50 in data set [3] amounted to 775 mg/kg.
The compound `Clc1ccccc1C1=NCc2n[nH]nc2-c2ccccc21` came in with an IC50 in data set [1] of 5.2 nM. The compound also yielded an ED50 in data set [2] of more than 100 mg/kg. This compound showed an LD50 in data set [3] of 900 mg/kg.
With `Clc1ccc2c(c1)C(c1ccccc1Cl)=NCc1n[nH]nc1-2`, in data set [1], the IC50 came to 0.76 nM. The ED50 in data set [2] is 2.6 mg/kg; in data set [4], more than 400 mg/kg; in data set [5], 57 mg/kg. Further, in data set [3], the median lethal dose (LD50) was more than 1000 mg/kg.
Compound `Clc1ccc2c(c1)C(c1ccccc1)=NCc1n[nH]nc1-2` displayed a concentration for half-maximal inhibition (IC50) in data set [1] of 11 nM. Also, the ED50 in data set [2] was 4.2 mg/kg; in data set [4] it was more than 400 mg/kg; in data set [5], 26 mg/kg. In data set [3], the LD50 is more than 1000 mg/kg.
The matching figures for `Fc1ccccc1C1=NCc2n[nH]nc2-c2ccc(Cl)cc21`: 0.76 nM, 2.1 mg/kg, 302 mg/kg, 48 mg/kg and more than 1000 mg/kg.
In the case of `CN1C(=O)CN=C(c2ccccc2)c2cc(Cl)ccc21` [DIAZEPAM], the ED50 in data set [2] was determined as 1.4 mg/kg; in data set [4], 25 mg/kg; in data set [5], 2.6 mg/kg.

By IC50 is commonly meant the concentration that gives 50% inhibition. For orientation: ED50 means the dose that gives a 50% effect, or the effect in half of the subjects. High values mean a need for a large dose, low ones an effect at a small dose. In general, LD50 refers to the dose at which mortality reaches 50%.
